Results: PubChem BioAssay
Unmarked numbers belong to inactive results. Records with an inconclusive call do not appear. Activity calls are given as the source filed them.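 How the source made its calls, unless noted: active means viability increase at or above a cutoff of the median across tested compounds plus 3 SD (cut at about 8.5% in these data, passing the limit was not always enough); inconclusive means some gains above the cutoff, reason not given; inactive means the rest.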

Experiments:
[1] = OD615 S. cerevisiae growth inhibition, permissive medium, pilot counter-assay, permissive growth control for S. cerevisiae lifespan shortening project (AID 705;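 active means growth inhibition above 25% in both replicates, a cutoff set 3 SD above the mean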); details: OD615, 24 h, at 10 µM, hits give high values
How it was run: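 System: Engineered DeaD yeast | Buffer or medium: SC raffinose/galactose permissive medium | Incubation: Cells pre-grown 4 h, then 24 h compound exposure, 30 °C humidified | Measured by: Absorbance (optical density) at 615 nm | Read-out: Reduction in yeast growth (OD615)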

[2] = Restrictive medium S. cerevisiae growth inhibition, OD615, pilot screen of yeast lifespan reduction project, restrictive growth control (AID 706;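 active means growth inhibition above a set limit, 3 SD over mean compound inhibition, in both replicates, cut at about 43% in these data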;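 further: modified DeaD lifespan yeast strain shifted to restrictive glucose medium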); details: OD615, 48 h, at 10 µM, hits give high values
How it was run: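 Material: modified S. cerevisiae; Medium: glucose-based CSMM-D restrictive medium; Compound dosing: one concentration, 10 µM final, 0.25% DMSO; Incubation: 48 h compound exposure at 30 °C; Measured by: OD615.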

[3] = viability gain of MRP-1-high H69AR cells under doxorubicin, pilot screen, MRP-1 activator project, CellTiter-Glo, duplicate (AID 807); details: H69AR viability with doxorubicin, CellTiter-Glo luminescence; at 10 µM; hits give high values;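 further: compound pretreatment 18-22 h then 72 h combined with doxorubicin; 0% = doxorubicin alone and 100% = vehicle without doxorubicin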
[4] = growth suppression of beta-catenin knockout HCT116, pilot screen, human colon tumor cells (AID 823;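 active means cell viability at or below a set limit in both duplicate runs, the limit being the all-compound median minus 4 SD, cut at about 23% in these data, passing the limit was not always enough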;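 further: 0% = wells killed by 20 µM Hyamine and 100% = untreated DMSO cell wells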); details: CellTiter-Glo, 60 h, at 10 µM, hits give low values
[5] = growth suppression of PTEN-deleted HCT116, pilot screen, cell-based, HCT116 clonal line, CellTiter-Glo (AID 824;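 active means viability at or below 27.92% in each of two runs, the all-compound median minus 4 SD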;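 further: 0% = 20 µM Hyamine control and 100% = vehicle cell control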); details: 60 h, at 10 µM, hits give low values
[6] = inhibitors of the yeast RAM network, pilot screen, dse1pr::URA3 reporter, 5-FOA selection (AID 869;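 active means inhibition over a set limit, the all-compound mean plus 3 SD, in both replicate runs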;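 further: 0% = DMSO wells with no growth and 100% = 10 µM 1-NA-PP1 with full growth; RAM network block rescues cells from 5-FOA so hits raise OD615 growth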); details: S. cerevisiae dse1pr::URA3 5-FOA growth, OD615, 2 d; at 10 µM; hits give high values; strain carries analog-sensitive mutant Cbk1 kinase
[7] = RAM signaling pathway blockade in yeast – S. cerevisiae, Pdr1DBD-CYC8 efflux-inhibited sensitized strain, primary screen (AID 1298;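 active means RAM network inhibition above 8.4% in each of two replicates, 3 SD over the compound average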;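 further: 0% = DMSO untreated cells without growth and 100% = 10 µM 1-NA-PP1 full growth; higher means more yeast growth rescued from 5-FOA killing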); details: S. cerevisiae cbk1-as DSE1-URA3 strain, 5-FOA growth OD615, 2 d; at 50 µM; hits give high values

SMILES	growth inhibition [1] [%]	growth inhibition [2] [%]	viability increase [3] [%]	viability [4]	viability [5] [%]	inhibition [6] [%]	RAM network inhibition [7] [%]
O=C(NO)c1ccc(C(=O)N(C2CCCCC2)C2CCCCC2)cc1	-0.05	5.84	-5.78	17.2% (active)	36.1	0.64	-1.08
CC1CCc2nn(CC(=O)N3CCCCCC3)cc2C1 (configuration not stated)	-3.02	1.8	-0.62	100%	91.4	1.23	1.06
COc1cccc(C(=O)Nc2nnc(-c3ccc(F)cc3)o2)c1	-12.2	-0.875	-3.38	29%	32	0.4	0.21
COc1ccc(Br)cc1CNC(=O)C1CCC(=O)N1C(C)C (configuration not stated)	6.52	4.42	-2.9	91.7%	94.7	1.99	3.58
CC1(C)Cc2c(C#N)c(NCCCO)nc(-c3ccccc3)c2CO1	-7.54	-20.9	-4.65	88%	85.3	0.25	-0.94
Cc1cc(C)c(C)c(OCC(=O)NCCN(C)C)c1	-11.6	-3.56	-1.08	91%	91.3	0.79	0.26
COc1ccc(C2C3=C(CC(C)(C)CC3=O)Nc3c2c(=O)[nH]c(=O)n3Cc2ccccc2)cc1 (configuration not stated)	-7	6.84	-2.53	89.5%	74.5	1.65	6.38
CCNc1nc(C)c2cc(Br)c(=O)n(CC)c2n1	-2.64	-8.07	-6.29	66.4%	64.6	0.44	7.93
COc1cc(C(=O)NCCc2cn3ccccc3n2)cc(OC)c1OC	-9.42	-6.93	-2.78	98.4%	95.9	2.1	2.62
CCCCC(CC)CNC(=O)c1[nH]c(C)c(C(C)=O)c1C (configuration not stated)	9.77	-2.26	-1.78	41.7%	63.8	1.91	1.29
CCCNC(=O)C(Cc1ccccc1)NS(=O)(=O)c1ccc2c(c1)CCC(=O)N2 (configuration not stated)	-5.35	-3.94	0.26	101%	102	0.755	1.71
Cc1nc2ccccc2c2oc(C(=O)NC3CC3)cc12	-8	5.36	-2.61	112%	89.6	0.79	-1.66
CCOC(=O)N1CCC(C(=O)Nc2ccc(OCC)cc2)CC1	5.44	-3.75	-1.27	88%	93.9	0.495	6.44
CCc1ncc(C(=O)c2ccc(OC)cc2)n1C	1.37	-0.315	3.42	105%	104	0.225	5.28
COc1ccc(S(=O)(=O)Cc2ccc(C(=O)NC3CCCC3)o2)cc1	-0.76	-12	-1.65	108%	96.3	1.19	2.65
CCCNC(=O)CS(=O)Cc1nc(-c2ccccc2C)oc1C (configuration not stated)	-14.3	-5.72	0.85	94.2%	96.9	-0.325	6.48
O=C(COc1ccccc1F)c1ccc(O)cc1O	-0.53	3.7	1.2	101%	106	0.25	-1.69
CCOc1ccccc1N1CCN(S(=O)(=O)CC)CC1	-0.885	4.05	-1.83	94.9%	97.6	0.455	6.05

SMILES	growth inhibition [1] [%]	growth inhibition [2] [%]	viability increase [3] [%]	viability [4]	viability [5] [%]	inhibition [6] [%]	RAM network inhibition [7] [%]
CCOC(=O)C1=C(C)NC(=O)NC1c1c(O)ccc2ccccc12 (configuration not stated)	-11.6	-12.7	-3.39	97.6%	95.4	0.77	2.29
O=C(c1cccc2c1-c1ccccc1/C2=N/O)N1CCCCC1	6.27	-0.58	-3.72	88.5%	92.3	0.91	4.23
O=C(CSc1nc2cc(Cl)ccc2s1)c1ccco1	-10.9	11.2	-4.44	95%	93.8	-0.07	-1.19
CCOC(=O)CSc1nc2nc(C)cc(C)n2n1	4.15	6.3	-1.33	101%	96	2.5	4.98
COC(=O)C1=C(C)N(C)C(=O)NC1c1ccc(O)c(OC)c1 (configuration not stated)	0.58	-7.74	-0.98	105%	98.9	0.425	6.2
COC1=CC(=O)OC12CCCCC2	3.99	-2.73	-0.88	94.7%	95.8	1.27	2.11
CC1(C)Cc2c(sc3nc(-c4cccs4)n(N)c(=O)c23)CO1	-10.5	18.5	-6.5	42.1%	45.5	0.19	1.7
COC(=O)C1(C)Nc2ccccc2C(=O)N1c1ccccc1OC (configuration not stated)	-17	-23.6	-0.77	103%	88.5	1.97	5.8
Cc1ccc(S(=O)(=O)N2CCCC(C(=O)N(Cc3cccs3)C3CC3)C2)cc1 (configuration not stated)	-7.06	-14.9	-0.66	61.3%	71.5	0.39	7.4
CCCC(=O)NCCCc1nc2ccccc2[nH]1	-8.81	-14.7	1.33	108%	100	1.45	2.55
COc1ccc(N(CC(=O)N2CC=C(c3ccccc3)CC2)S(=O)(=O)c2c(C)noc2C)cc1	-3.14	1.52	-4.79	98.1%	97.2	1.41	2.09
COc1ccc(N2C(=O)C3CCCN3C2c2ccccc2)cc1 (configuration not stated)	4.01	-9.51	-0.65	102%	101	1.87	-0.32
Cc1cc(C)nc(/N=C2\NC(=O)CC(C(=O)O)N2CCc2c[nH]c3ccccc23)n1 (configuration not stated)	-0.875	-4.41	-2.04	93.3%	84.1	0.67	-0.83
CN1CCN(CCNC(=O)c2cc3c(=O)n(C)c4ccccc4c3n2C)CC1	-12.9	-20	-4.6	82.3%	81.3	0.755	1.04
O=C(NCc1cccs1)C1CCN(S(=O)(=O)c2cccc3cccnc23)CC1	-3.73	-6.17	-0.65	93%	90.7	-0.03	1.45
COc1ccccc1C(=O)n1nc(-c2cccnc2)nc1N	-10.2	-5.6	-0.72	106%	105	2.24	0.59
O=S(=O)(c1ccccc1)n1ccc2ccccc21	-3	5.11	-5.11	87.4%	89.1	0.255	6.25
O=C(CCS(=O)(=O)c1cccc2nonc12)NCCc1ccccc1Cl	-1.5	-9.76	-5.15	91.2%	82.9	1.33	4.14
